pIC50: −log10 of the molar value. Calls of active or inactive are those of the source. The calls are words filed in the database; no cut-off is given here.
Legend:
SiHa = test: Antiproliferative activity against human SiHa cells assessed as reduction in cell viability at 80 nM incubated for 48 hrs by EdU staining based laser scanning confocal microscopy; assay type: functional
Outline: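 Cells, 5×10^4, were seeded in 24-well plates and treated for 48 h. They were then labeled using an EdU Apollo 488 imaging kit with Hoechst 33342 nuclear stain and imaged by laser scanning confocal microscopy. Percent EdU-positive cells = EdU-positive/Hoechst-stained × 100%.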

[1] = Toxicity in NOD/SCID BALB/c mouse xenografted with human SiHa cells assessed as effect on blood parameter by measuring WBC content at 40 mg/kg, po administered once two days for 4 times by hematology analyzer; assay type: organism-based; settings: in vivo
[2] = AUC (0 to infinity) in Sprague-Dawley rat at 10 mg/kg, po by HPLC-MS analysis; assay type: ADME, organism-based; design: dose 10 mg/kg, time infinity, route oral; settings: in vivo
Outline: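 Rats fitted with jugular vein catheters for serial blood sampling. Compound dissolved in saline with 5% (v/v) DMSO and given as a single 10 mg/kg dose iv or po after an overnight fast, n = 5 per group. Plasma isolated at once and measured by HPLC with tandem MS detection. Parameters derived by noncompartmental fitting.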

[3] = Oral bioavailability in Sprague-Dawley rat at 10 mg/kg by HPLC-MS analysis; assay type: ADME, organism-based; settings: in vivo
[4] = target: Calcium/calmodulin-dependent protein kinase type IV (Homo sapiens) (UniProt Q16566); test: Inhibition of recombinant full length human CAMK4 at 1 uM using calmodulin as substrate incubated for 40 mins in presence of [gamma-33P]-ATP by scintillation counting method relative to control
Sequence of Calcium/calmodulin-dependent protein kinase type IV (Homo sapiens) (Q16566 whole entry): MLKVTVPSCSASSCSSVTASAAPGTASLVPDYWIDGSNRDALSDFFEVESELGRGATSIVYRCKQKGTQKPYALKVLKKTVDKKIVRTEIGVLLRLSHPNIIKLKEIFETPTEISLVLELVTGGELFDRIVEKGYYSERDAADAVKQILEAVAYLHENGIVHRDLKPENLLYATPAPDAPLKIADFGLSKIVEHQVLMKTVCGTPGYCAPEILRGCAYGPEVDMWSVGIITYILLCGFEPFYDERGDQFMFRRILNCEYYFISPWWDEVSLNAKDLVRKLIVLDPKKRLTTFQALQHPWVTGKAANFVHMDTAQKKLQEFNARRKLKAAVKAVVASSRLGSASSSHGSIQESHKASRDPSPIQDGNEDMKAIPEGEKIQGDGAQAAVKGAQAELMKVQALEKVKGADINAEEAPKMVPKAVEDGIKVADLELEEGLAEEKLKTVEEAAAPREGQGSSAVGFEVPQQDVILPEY
Outline: (§1)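 Kinase panel profiling at 1 μM performed by Eurofins KinaseProfiler; percent inhibition reported as mean of two independent experiments.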

[5] = target: Myotonin-protein kinase (Homo sapiens) (UniProt Q09013); test: Inhibition of recombinant human DMPK (1 to 549 residues) at 1 uM using KKSRGDYMTMQIG as substrate incubated for 40 mins in presence of [gamma-33P]-ATP by scintillation counting method relative to control; outline: as §1
Sequence of Myotonin-protein kinase (Homo sapiens) (Q09013 whole entry, the tested form may be a part): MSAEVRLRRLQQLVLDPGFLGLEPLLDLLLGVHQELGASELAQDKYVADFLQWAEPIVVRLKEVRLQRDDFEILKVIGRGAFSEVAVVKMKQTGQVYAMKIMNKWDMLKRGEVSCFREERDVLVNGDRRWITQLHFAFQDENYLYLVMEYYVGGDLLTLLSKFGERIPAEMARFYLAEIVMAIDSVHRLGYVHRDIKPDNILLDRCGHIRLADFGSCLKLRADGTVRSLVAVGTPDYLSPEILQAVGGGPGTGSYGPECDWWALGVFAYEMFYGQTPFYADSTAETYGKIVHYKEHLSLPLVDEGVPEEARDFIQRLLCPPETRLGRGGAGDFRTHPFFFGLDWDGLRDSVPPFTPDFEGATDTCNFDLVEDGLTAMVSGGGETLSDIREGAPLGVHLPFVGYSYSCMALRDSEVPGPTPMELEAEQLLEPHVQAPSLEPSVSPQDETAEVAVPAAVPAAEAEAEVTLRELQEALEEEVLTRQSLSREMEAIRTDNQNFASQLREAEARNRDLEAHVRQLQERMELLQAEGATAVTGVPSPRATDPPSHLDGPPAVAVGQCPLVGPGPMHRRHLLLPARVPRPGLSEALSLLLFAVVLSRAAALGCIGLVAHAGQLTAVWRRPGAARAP

[6] = target: Epidermal growth factor receptor (Homo sapiens) (UniProt P00533); test: Inhibition of recombinant human EGFR (696 to end residues) at 1 uM using poly(Glu, Tyr) 4:1 as substrate incubated for 40 mins in presence of [gamma-33P]-ATP by scintillation counting method relative to control; outline: as §1
Sequence of Epidermal growth factor receptor (Homo sapiens) (P00533 whole entry): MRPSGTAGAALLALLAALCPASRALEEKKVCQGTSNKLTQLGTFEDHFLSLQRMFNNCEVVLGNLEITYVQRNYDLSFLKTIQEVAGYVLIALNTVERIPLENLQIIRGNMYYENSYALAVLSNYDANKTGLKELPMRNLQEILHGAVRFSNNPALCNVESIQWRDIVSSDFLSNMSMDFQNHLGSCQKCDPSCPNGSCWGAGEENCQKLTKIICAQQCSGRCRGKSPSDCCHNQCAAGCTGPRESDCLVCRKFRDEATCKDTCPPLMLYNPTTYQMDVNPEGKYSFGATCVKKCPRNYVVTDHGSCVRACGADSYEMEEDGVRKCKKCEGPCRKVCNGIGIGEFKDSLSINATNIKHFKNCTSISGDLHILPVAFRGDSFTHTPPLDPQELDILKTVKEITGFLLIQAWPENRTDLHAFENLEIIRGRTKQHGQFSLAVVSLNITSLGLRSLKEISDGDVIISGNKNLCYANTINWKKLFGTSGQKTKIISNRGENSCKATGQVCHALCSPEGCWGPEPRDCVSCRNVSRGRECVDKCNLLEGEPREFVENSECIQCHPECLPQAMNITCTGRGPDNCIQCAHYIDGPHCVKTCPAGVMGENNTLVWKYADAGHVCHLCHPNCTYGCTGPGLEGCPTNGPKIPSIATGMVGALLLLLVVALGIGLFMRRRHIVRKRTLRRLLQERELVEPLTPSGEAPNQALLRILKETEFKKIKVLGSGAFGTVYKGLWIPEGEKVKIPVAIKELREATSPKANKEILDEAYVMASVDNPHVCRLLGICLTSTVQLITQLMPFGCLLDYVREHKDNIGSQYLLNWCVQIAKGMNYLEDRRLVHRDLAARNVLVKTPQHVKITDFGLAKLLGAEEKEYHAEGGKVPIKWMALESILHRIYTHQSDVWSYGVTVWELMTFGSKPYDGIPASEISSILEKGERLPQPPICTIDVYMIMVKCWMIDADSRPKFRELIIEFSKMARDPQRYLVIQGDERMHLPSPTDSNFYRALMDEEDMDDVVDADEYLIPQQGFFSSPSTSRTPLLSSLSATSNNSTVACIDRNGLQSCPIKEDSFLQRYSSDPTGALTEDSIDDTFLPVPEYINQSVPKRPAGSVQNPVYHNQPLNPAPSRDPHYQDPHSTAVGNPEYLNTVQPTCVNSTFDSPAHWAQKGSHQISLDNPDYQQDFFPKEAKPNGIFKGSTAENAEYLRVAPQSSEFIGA

[7] = target: Receptor tyrosine-protein kinase erbB-2 (Homo sapiens) (UniProt P04626); test: Inhibition of recombinant human ERBB2 (676 to end residues) at 1 uM using poly (Glu, Tyr) 4:1 as substrate incubated for 40 mins in presence of [gamma-33P]-ATP by scintillation counting method relative to control
[8] = target: Serine/threonine-protein kinase STK11 (Homo sapiens) (UniProt Q15831); test: Inhibition of recombinant human full length LKB1 at 1 uM using LSNLYHQGKFLQTFCGSPLYRRR as substrate incubated for 40 mins in presence of [gamma-33P]-ATP by scintillation counting method relative to control
Sequence of Serine/threonine-protein kinase STK11 (Homo sapiens) (Q15831 whole entry): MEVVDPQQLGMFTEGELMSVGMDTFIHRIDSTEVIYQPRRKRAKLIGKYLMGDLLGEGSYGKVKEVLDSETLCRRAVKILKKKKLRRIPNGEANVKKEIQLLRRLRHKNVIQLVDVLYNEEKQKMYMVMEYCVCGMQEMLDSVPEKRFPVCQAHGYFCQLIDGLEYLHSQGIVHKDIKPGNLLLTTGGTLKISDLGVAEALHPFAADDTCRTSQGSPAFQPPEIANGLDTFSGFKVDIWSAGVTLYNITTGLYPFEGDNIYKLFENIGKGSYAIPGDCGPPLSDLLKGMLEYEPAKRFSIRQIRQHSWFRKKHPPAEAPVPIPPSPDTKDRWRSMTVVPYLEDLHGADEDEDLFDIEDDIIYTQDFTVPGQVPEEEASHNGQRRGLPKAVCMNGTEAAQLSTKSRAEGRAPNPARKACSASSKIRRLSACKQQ

[9] = target: Dual specificity mitogen-activated protein kinase kinase 4 (Mus musculus) (UniProt P47809); test: Inhibition of recombinant mouse MKK4 (34 to end residues) at 1 uM using unactive JNK1a1 as substrate incubated for 40 mins in presence of [gamma-33P]-ATP by scintillation counting method relative to control
Sequence of Dual specificity mitogen-activated protein kinase kinase 4 (Mus musculus) (P47809 whole entry): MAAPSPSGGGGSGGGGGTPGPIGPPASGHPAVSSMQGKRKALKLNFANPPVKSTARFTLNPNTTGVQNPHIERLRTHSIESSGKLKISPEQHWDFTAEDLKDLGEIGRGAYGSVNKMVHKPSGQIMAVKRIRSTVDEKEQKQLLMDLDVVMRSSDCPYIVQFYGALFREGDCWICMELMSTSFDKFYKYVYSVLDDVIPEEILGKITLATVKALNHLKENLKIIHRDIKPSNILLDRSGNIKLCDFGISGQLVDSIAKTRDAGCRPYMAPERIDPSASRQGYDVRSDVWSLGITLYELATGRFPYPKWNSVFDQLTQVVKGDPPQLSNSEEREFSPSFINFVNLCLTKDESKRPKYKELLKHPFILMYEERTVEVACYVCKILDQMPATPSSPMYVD

[10] = target: G protein-coupled receptor kinase 5 (Homo sapiens) (UniProt P34947); test: Inhibition of recombinant human full length GRK5 at 1 uM using casein as substrate incubated for 40 mins in presence of [gamma-33P]-ATP by scintillation counting method relative to control
Outline: (§2)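 Tested at a single 1 uM in an outsourced commercial kinase-profiling panel, read as percent inhibition. Each value is the mean of two independent experiments.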

[11] = target: DNA-dependent protein kinase catalytic subunit (Homo sapiens) (UniProt P78527); test: Inhibition of recombinant human full length DNA-PK at 1 uM using GST-cMyc-p53 as substrate incubated for 40 mins in presence of [gamma-33P]-ATP by scintillation counting method relative to control
[12] = target: Serine/threonine-protein kinase D2 (Homo sapiens) (UniProt Q9BZL6); test: Inhibition of recombinant human full length PKD2 at 1 uM using KKLNRTLSVA as substrate incubated for 40 mins in presence of [gamma-33P]-ATP by scintillation counting method relative to control
[13] = target: Mitogen-activated protein kinase 11 (Homo sapiens) (UniProt Q15759); test: Inhibition of recombinant human full length SAPK2b at 1 uM using myelin basic protein as substrate incubated for 40 mins in presence of [gamma-33P]-ATP by scintillation counting method relative to control
Outline: (§3)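 Single-point inhibition at 1 uM measured in a commercial kinase profiling panel (KinaseProfiler); each value is the mean of two independent experiments.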

[14] = target: SNF-related serine/threonine-protein kinase (Homo sapiens) (UniProt Q9NRH2); test: Inhibition of recombinant human SNRK (1 to 505 residues) at 1 uM using KKLRRTLSFAEPG as substrate incubated for 40 mins in presence of [gamma-33P]-ATP by scintillation counting method relative to control; outline: as §2
Sequence of SNF-related serine/threonine-protein kinase (Homo sapiens) (Q9NRH2 whole entry, the tested form may be a part): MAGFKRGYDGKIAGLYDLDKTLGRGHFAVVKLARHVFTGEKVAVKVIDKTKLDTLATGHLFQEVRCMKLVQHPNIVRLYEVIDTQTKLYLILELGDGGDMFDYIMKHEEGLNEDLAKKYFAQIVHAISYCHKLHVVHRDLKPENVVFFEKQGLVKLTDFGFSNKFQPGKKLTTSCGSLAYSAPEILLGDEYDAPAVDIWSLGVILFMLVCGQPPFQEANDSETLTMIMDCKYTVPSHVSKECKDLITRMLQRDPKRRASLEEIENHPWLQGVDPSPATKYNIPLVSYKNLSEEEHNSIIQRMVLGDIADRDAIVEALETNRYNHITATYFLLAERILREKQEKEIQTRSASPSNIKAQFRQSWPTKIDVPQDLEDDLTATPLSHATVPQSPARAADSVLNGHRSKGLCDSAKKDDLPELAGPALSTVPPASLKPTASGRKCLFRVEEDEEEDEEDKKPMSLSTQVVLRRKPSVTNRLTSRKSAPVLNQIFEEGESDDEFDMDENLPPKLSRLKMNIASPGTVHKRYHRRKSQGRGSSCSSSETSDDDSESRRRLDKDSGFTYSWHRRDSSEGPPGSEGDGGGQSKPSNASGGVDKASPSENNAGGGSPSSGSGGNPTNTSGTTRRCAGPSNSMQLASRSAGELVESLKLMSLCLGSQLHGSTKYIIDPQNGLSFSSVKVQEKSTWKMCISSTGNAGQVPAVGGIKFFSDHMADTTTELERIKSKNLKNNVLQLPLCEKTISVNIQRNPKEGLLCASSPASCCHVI

[15] = target: Wee1-like protein kinase 2 (Homo sapiens) (UniProt P0C1S8); test: Inhibition of recombinant human full length WEE1B at 1 uM using LSNLYHQGKFLQTFCGSPLYRRR as substrate incubated for 40 mins in presence of [gamma-33P]-ATP by scintillation counting method relative to control; outline: as §3
[16] = target: CDK6/cyclin D3 (Homo sapiens) (UniProt P30281+Q00534); test: Inhibition of recombinant human full length CDK6/cyclinD3 at 1 uM using histone H1 as substrate incubated for 40 mins in presence of [gamma-33P]-ATP by scintillation counting method relative to control; assay type: protein-complex assay
[17] = target: Fibroblast growth factor receptor 2 (Homo sapiens) (UniProt P21802); test: Inhibition of recombinant human FGFR2 (456 to 770 residues) at 1 uM using poly(Glu, Tyr) 4:1 as substrate incubated for 40 mins in presence of [gamma-33P]-ATP by scintillation counting method relative to control
[18] = target: Cyclin-dependent kinase 1/cyclin B1 (Homo sapiens, UniProt P06493); test: Inhibition of recombinant human full length CDK1/CyclinB using histone H1 as substrate incubated for 40 mins in presence of [gamma-33P]-ATP by scintillation counting method; assay type: protein-complex assay
[19] = target: Phosphatidylinositol 4,5-bisphosphate 3-kinase catalytic subunit gamma isoform (Homo sapiens) (UniProt P48736); test: Inhibition of recombinant human full length PI3K p120gamma at 1 uM using phosphatidylinositol-4, 5-bisphosphate as substrate incubated for 40 mins in presence of [gamma-33P]-ATP by scintillation counting method relative to control
Sequence of Phosphatidylinositol 4,5-bisphosphate 3-kinase catalytic subunit gamma isoform (Homo sapiens) (P48736 whole entry, looked up, canonical isoform): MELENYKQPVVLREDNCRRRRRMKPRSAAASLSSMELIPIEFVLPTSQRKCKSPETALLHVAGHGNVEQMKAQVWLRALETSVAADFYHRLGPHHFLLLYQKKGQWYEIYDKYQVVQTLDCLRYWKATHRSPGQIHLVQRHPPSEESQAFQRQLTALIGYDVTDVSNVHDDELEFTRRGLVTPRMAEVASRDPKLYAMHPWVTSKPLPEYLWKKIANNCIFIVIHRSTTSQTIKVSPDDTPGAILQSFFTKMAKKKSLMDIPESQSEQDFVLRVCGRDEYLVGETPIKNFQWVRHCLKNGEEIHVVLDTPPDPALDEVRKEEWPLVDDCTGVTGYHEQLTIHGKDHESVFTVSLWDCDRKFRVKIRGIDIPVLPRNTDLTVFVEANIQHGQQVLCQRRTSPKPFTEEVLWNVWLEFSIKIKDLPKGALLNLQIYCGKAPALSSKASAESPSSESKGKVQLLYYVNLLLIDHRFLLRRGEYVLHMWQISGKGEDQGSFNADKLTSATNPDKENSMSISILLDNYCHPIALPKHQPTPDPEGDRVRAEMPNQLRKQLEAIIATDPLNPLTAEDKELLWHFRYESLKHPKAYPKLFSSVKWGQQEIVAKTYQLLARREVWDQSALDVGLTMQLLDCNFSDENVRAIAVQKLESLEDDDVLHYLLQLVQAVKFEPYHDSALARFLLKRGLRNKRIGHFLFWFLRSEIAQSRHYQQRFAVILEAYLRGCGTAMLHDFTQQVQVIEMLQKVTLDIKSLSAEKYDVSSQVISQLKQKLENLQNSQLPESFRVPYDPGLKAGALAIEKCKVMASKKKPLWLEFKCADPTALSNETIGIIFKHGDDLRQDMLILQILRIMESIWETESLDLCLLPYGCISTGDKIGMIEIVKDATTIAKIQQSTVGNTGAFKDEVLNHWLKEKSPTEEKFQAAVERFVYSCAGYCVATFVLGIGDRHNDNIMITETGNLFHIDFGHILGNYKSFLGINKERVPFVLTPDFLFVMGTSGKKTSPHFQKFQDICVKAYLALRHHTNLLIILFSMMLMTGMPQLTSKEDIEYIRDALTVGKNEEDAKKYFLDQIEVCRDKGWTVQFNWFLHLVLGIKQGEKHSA

HeLa = test: Induction of cell cycle arrest in human HeLa cells assessed as decrease in accumulation in S phase at 40 to 80 nM incubated for 36 hrs by propidium iodide staining based flow cytometry; assay type: functional
Outline: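 Cells were treated with graded concentrations for 36 h, then fixed overnight in 70% ice-cold ethanol at 4°C and resuspended in PBS. Staining used 50 µg/ml PI plus 5 µg/ml RNase at 37°C for 30 min. DNA content was analysed by FACS to give G0/G1, S and G2/M fractions.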

## COc1cc2nccc(Oc3ccc(NC(=O)C4(C(=O)Nc5ccc(F)cc5)CC4)cc3)c2cc1OC [CABOZANTINIB]
SiHa
  inhibition: Active

## Cc1ccc(NC(=O)C2(C(=O)Nc3ccc(Nc4ncc(F)c(-c5cc(F)c6nc(C)n(C(C)C)c6c5)n4)cc3)CC2)cc1
[1]
  Activity: Non-Toxic
[2]
  AUC(0-inf): 6000 ng·h/mL
[3]
  bioavailability: 60%
[4]
  inhibition: 6%
[5]
  inhibition: 10%
[6]
  inhibition: 28%
[7]
  inhibition: 3%
[8]
  inhibition: 12%
[9]
  inhibition: 12%
[10]
  inhibition: 0%
[11]
  inhibition: 3%
[12]
  inhibition: 17%
[13]
  inhibition: 0%
[14]
  inhibition: 0%
[15]
  inhibition: 0%
[16]
  inhibition: 94%
[17]
  inhibition: 4%
[18]
  pIC50: 6.61
[19]
  inhibition: 14%
HeLa
  Activity: Active

— ChEMBL document CHEMBL4406821, “Novel dual inhibitors targeting CDK4 and VEGFR2 synergistically suppressed cancer progression and angiogenesis” (Eur J Med Chem, 2019)
